Test results from ChEMBL document CHEMBL1125369, “Synthesis, absolute configuration, stereoselectivity, and receptor selectivity of (alpha R, beta S)-alpha,beta-dimethylhistamine, a novel high potent histamine H3 receptor agonist” (J Med Chem, 1992).

Experiments:
Cavia porcellus [1] = organism: Cavia porcellus; assay: H2 agonistic activity by taking spontaneously beating guinea pig right atrium; assay type: functional, Cardiac atrium
Summary of the method: (§1)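 Right atrium from male guinea pigs (350–500 g), spontaneously beating, in McEvan's solution at 32.5 °C gassed with O2/5% CO2; 1 h equilibration. Beating rate recorded with a heart frequency meter. Cumulative histamine standard curve (10⁻⁷–10⁻⁵ M bath) run first; after washing, full curve of test agonist. One test per preparation, 3–4 experiments; EC50 mean ± sem (Sachs).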

Cavia porcellus [2] = organism: Cavia porcellus; assay: H1 agonistic activity by taking guinea pig ileum contraction; assay type: functional
Summary of the method: (§2)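 Male guinea pigs (350–500 g); 3 cm ileum pieces in Tyrode solution at 37 °C, gassed with O2 containing 5% CO2. Isotonic recording of contraction. A histamine standard curve is run first, with geometrically increasing bath concentrations up to maximal contraction. After washing, a cumulative concentration-response curve of the test agonist follows. Three or four experiments; EC50 as mean ± sem by the method of Sachs.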

Rattus norvegicus [3] = organism: Rattus norvegicus; assay: H3 agonistic activity against K+ induced histamine in slices of rat brain cortex.; assay type: functional
Summary of the method: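 Cortical slices (0.3 mm) from male Wistar rats (170–190 g), preloaded 30 min with [³H]-L-histidine (0.3 μM) and washed. Agonist added 5 min before depolarization; slices (2–3 mg protein) incubated 2 min at 37 °C with 2 or 30 mM KCl (final). Stopped by rapid centrifugation; [³H]histamine in tissue and medium quantified. 3–4 experiments; EC50 mean ± sem (Parker and Waud).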

[4] = target: Histamine H2 receptor (Cavia porcellus) (UniProt P47747); assay: Intrinsic activity against histamine H2 receptor in guinea pig right atrium; assay type: tissue-based; conditions: Cardiac atrium; summary of the method: as §1
[5] = target: Histamine H1 receptor (Cavia porcellus) (UniProt P31389); assay: Intrinsic activity against histamine H1 receptor in guinea pig ileum; assay type: tissue-based; summary of the method: as §2
Cavia porcellus [6] = organism: Cavia porcellus; assay: In vitro H1 agonistic activity by taking guinea pig ileum contraction
Cavia porcellus [7] = organism: Cavia porcellus; assay: In vitro H2 agonistic activity by taking spontaneously beating guinea pig right atrium; conditions: Cardiac atrium
Rattus norvegicus [8] = organism: Rattus norvegicus; assay: In vitro H3 agonistic activity against K+ induced histamine in slices of rat brain cortex.
[9] = Kinetic constant Km value of the enzyme; assay type: ADME
Summary of the method: (§3)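 Histamine N-methyltransferase purified from rat kidney. Increasing substrate concentrations incubated 1 h at 25 °C with unlabeled plus [³H]-S-adenosylmethionine (5 μM final). Stopped with perchloric acid (0.4 N final), then NaOH (1 N final). [³H]-τ-methylhistamine extracted into toluene-isoamyl alcohol (3 + 2) and counted by liquid scintillation.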

[10] = Kinetic constant Vmax value of the enzyme; assay type: ADME; summary of the method: as §3
[11] = Cavia porcellus, Cardiac atrium, read-out: EC50
[12] = Cavia porcellus, Ileum, read-out: EC50

Chain of Histamine H1 receptor (Cavia porcellus) (P31389 whole entry): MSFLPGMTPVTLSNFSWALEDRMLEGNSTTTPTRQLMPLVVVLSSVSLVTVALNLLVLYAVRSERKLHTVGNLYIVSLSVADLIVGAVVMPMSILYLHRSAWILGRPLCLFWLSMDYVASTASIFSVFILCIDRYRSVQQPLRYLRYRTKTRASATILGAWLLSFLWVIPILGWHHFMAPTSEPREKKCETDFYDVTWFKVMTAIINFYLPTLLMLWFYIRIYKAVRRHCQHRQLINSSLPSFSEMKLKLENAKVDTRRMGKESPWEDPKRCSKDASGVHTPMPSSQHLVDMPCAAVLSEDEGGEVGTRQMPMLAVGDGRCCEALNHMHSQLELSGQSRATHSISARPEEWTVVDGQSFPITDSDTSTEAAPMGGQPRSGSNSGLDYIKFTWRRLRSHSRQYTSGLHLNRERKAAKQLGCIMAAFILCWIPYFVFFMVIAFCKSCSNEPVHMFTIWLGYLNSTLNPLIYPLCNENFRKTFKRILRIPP
Chain of Histamine H2 receptor (Cavia porcellus) (P47747 whole entry): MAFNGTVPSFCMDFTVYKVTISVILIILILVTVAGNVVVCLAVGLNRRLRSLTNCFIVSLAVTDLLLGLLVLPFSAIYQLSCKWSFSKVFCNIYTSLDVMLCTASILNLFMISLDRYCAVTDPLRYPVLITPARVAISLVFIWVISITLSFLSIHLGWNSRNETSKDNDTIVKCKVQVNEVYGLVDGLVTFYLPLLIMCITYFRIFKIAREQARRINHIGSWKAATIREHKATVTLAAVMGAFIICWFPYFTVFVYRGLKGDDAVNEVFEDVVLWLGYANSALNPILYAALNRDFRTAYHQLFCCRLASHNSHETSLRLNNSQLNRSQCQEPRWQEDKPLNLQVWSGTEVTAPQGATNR

Structure (SMILES) | EC50 (Cavia porcellus [1]) | EC50 (Cavia porcellus [2]) | EC50 (Rattus norvegicus [3]; Rattus norvegicus) [nM] | EC50 (Cavia porcellus [1]; [11]) [nM] | EC50 (Cavia porcellus [2]; [12]) [nM] | Intrinsic activity [4] | Intrinsic activity [5] | other results
Br.Br.C[C@@H](N)[C@@H](C)c1c[nH]cn1 | Not Active | Not Active | 350 | – | – | – | – | –
C[C@@H](N)[C@@H](C)c1c[nH]cn1 (relative stereo) | Not Active | Not Active | – | – | – | – | – | EC50 (Rattus norvegicus [3]): 190 nM
NCCc1c[nH]cn1 [HISTAMINE] | – | – | – | – | – | 1 | 1 | EC50 (Cavia porcellus [6]): 140 nM; EC50 (Cavia porcellus [7]): 1000 nM; EC50 (Rattus norvegicus [8]): […]
Br.Br.C[C@H](N)[C@H](C)c1c[nH]cn1 | – | – | 3.4 | 410000 | 420000 | 0.86 | 0.56 | Km [9]: 2.8 µM; Vmax [10]: 1.7 nM/h/mg

Continued, in another order:

EC50 (Cavia porcellus [1]) | EC50 (Cavia porcellus [2]) | EC50 (Rattus norvegicus [3]; Rattus norvegicus) [nM] | EC50 (Cavia porcellus [1]; [11]) [nM] | EC50 (Cavia porcellus [2]; [12]) [nM] | Intrinsic activity [4] | Intrinsic activity [5] | Structure (SMILES) | other results
– | – | 12 | 940000 | 180000 | 0.66 | 0.94 | CC(N)C(C)c1c[nH]cn1 (stereo unspecified) | –
Not Active | Not Active | 6.2 | – | – | – | – | C[C@H](N)[C@@H](C)c1c[nH]cn1 (relative stereo) | –
